In ChEMBL document CHEMBL4382192, “Discovery of a potent dual ALK and EGFR T790M inhibitor” (Eur J Med Chem, 2017) one finds Activity data, which are given here for one compound.

The structures appear in SMILES notation.

The target of experiment [1] is Mitogen-activated protein kinase kinase kinase 3 (Homo sapiens) (UniProt Q99759). Kind of experiment: Binding affinity to wild-type human partial length MAP3K3 (E320 to Y626 residues) expressed in mammalian expression system assessed as residual binding level at 1 uM by Kinomescan method relative to control.
Experiment [2] has as its target SRSF protein kinase 3 (Homo sapiens) (UniProt Q9UPE1). Kind of experiment: Binding affinity to wild-type human partial length SRPK3 (P41 to P567 residues) expressed in bacterial expression system assessed as residual binding level at 1 uM by Kinomescan method relative to control.
Experiment [3] concerns the target Serine/threonine-protein kinase PAK 4 (Homo sapiens) (UniProt O96013). The experiment can be described thus: Binding affinity to wild-type human partial length PAK4 (Q144 to R438 residues) expressed in bacterial expression system assessed as residual binding level at 1 uM by Kinomescan method relative to control.
For experiment [4], the target named is MAP kinase-activated protein kinase 5 (Homo sapiens) (UniProt Q8IW41). The experiment can be described thus: Binding affinity to wild-type human partial length MAPKAPK5 (M1 to D322 residues) expressed in mammalian expression system assessed as residual binding level at 1 uM by Kinomescan method relative to control.
The target of experiment [5] is Calcium/calmodulin-dependent protein kinase type II subunit delta (Homo sapiens) (UniProt Q13557). The experiment can be described thus: Binding affinity to wild-type human partial length CAMK2D (M1 to E329 residues) expressed in bacterial expression system assessed as residual binding level at 1 uM by Kinomescan method relative to control.
Experiment [6] deals with Mitogen-activated protein kinase kinase kinase 14 (Homo sapiens) (UniProt Q99558). Kind of experiment: Binding affinity to wild-type human partial length NIK (L318 to P947 residues) expressed in mammalian expression system assessed as residual binding level at 1 uM by Kinomescan method relative to control.
Experiment [7] addresses Myosin-IIIa (Homo sapiens) (UniProt Q8NEV4). The experiment can be described thus: Binding affinity to wild-type human partial length MYO3A (M1 to K338 residues) expressed in bacterial expression system assessed as residual binding level at 1 uM by Kinomescan method relative to control.
The target in experiment [8] is Dual specificity mitogen-activated protein kinase kinase 6 (Homo sapiens) (UniProt P52564). Kind of experiment: Binding affinity to wild-type human partial length MEK6 (K36 to D334 residues) expressed in bacterial expression system assessed as residual binding level at 1 uM by Kinomescan method relative to control.
Experiment [9] deals with Mast/stem cell growth factor receptor Kit (Homo sapiens), P10721 [D816H]. The experiment can be described thus: Binding affinity to human partial length KIT D816H mutant (I571 to D952 residues) expressed in mammalian expression system assessed as residual binding level at 1 uM by Kinomescan method relative to control. The gist of the method: (§1)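 Kinome-wide selectivity panel run by the KINOMEscan method, with the test compound at a single concentration of 1 μM. Wild-type and mutant kinases were profiled in the same screen.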

Experiment [10] has as its target Calcium-dependent protein kinase 1 (Plasmodium falciparum) (UniProt P62344). The experiment can be described thus: Binding affinity to wild-type Plasmodium falciparum full length CDPK1 (M1 to S524 residues) expressed in mammalian expression system assessed as residual binding level at 1 uM by Kinomescan method relative to control.
Experiment [11] has as its target Tyrosine-protein kinase Blk (Homo sapiens, UniProt P51451). Kind of experiment: Binding affinity to wild-type human partial length BLK (G211 to L503 residues) expressed in bacterial expression system assessed as residual binding level at 1 uM by Kinomescan method relative to control.
The target of experiment [12] is Ribosomal protein S6 kinase alpha-4 (Homo sapiens) (UniProt O75676). The experiment can be described thus: Binding affinity to wild-type human partial length C-terminal RPS6KA4 kinase domain 2 (M375 to T705 residues) expressed in mammalian expression system assessed as residual binding level at 1 uM by Kinomescan method relative to control.
The target in experiment [13] is Serine/threonine-protein kinase MRCK beta (Homo sapiens) (UniProt Q9Y5S2). The experiment can be described thus: Binding affinity to wild-type human partial length MRCKB (L56 to S417 residues) expressed in bacterial expression system assessed as residual binding level at 1 uM by Kinomescan method relative to control.
The target in experiment [14] is CDK4/Cyclin D3 (Homo sapiens) (UniProt P11802+P30281). Kind of experiment: Binding affinity to wild-type human full length CDK4/cyclinD3 (M1 to E303 residues) expressed in mammalian expression system assessed as residual binding level at 1 uM by Kinomescan method relative to control.
The target of experiment [15] is Serine/threonine-protein kinase N1 (Homo sapiens) (UniProt Q16512). Kind of experiment: Binding affinity to wild-type human partial length PKN1 (E598 to C948 residues) expressed in bacterial expression system assessed as residual binding level at 1 uM by Kinomescan method relative to control.
Experiment [16] has as its target Calcium/calmodulin-dependent protein kinase type IV (Homo sapiens) (UniProt Q16566). The experiment can be described thus: Binding affinity to wild-type human partial length CAMK4 (A22 to A322 residues) expressed in bacterial expression system assessed as residual binding level at 1 uM by Kinomescan method relative to control.
Experiment [17] deals with Epidermal growth factor receptor (Homo sapiens), P00533 [L858R,T790M]. The experiment can be described thus: Binding affinity to human partial length EGFR L858R/T790M double mutant (R669 to V1011 residues) expressed in mammalian expression system assessed as residual binding level at 1 uM by Kinomescan method relative to control. The gist of the method:
as §1

The target of experiment [18] is Proto-oncogene tyrosine-protein kinase ROS (Homo sapiens) (UniProt P08922). Kind of experiment: Binding affinity to wild-type human partial length ROS1 (A1921 to N2240 residues) expressed in bacterial expression system assessed as residual binding level at 1 uM by Kinomescan method relative to control.
Experiment [19] concerns the target Phosphatidylinositol 3-kinase catalytic subunit type 3 (Homo sapiens) (UniProt Q8NEB9). The experiment can be described thus: Binding affinity to wild-type human partial length VPS34 (S282 to H879 residues) expressed in mammalian expression system assessed as residual binding level at 1 uM by Kinomescan method relative to control.
For experiment [20], the target named is Serine/threonine-protein kinase 24 (Homo sapiens) (UniProt Q9Y6E0). The experiment can be described thus: Binding affinity to wild-type human partial length MST3 (A30 to S311 residues) expressed in bacterial expression system assessed as residual binding level at 1 uM by Kinomescan method relative to control.
Experiment [21] concerns Receptor-type tyrosine-protein kinase FLT3 (Homo sapiens), P36888 [D835H]. Kind of experiment: Binding affinity to human partial length FLT3 D835H mutant (V592 to Y969 residues) expressed in bacterial expression system assessed as residual binding level at 1 uM by Kinomescan method relative to control. The gist of the method: as §1
The target in experiment [22] is Serine/threonine-protein kinase WNK1 (Homo sapiens) (UniProt Q9H4A3). The experiment can be described thus: Binding affinity to wild-type human partial length WNK1 (Q194 to A490 residues) expressed in mammalian expression system assessed as residual binding level at 1 uM by Kinomescan method relative to control.
The target of experiment [23] is Mitogen-activated protein kinase 14 (Homo sapiens) (UniProt Q16539). The experiment can be described thus: Binding affinity to wild-type human full length p38-alpha (M1 to S360 residues) expressed in bacterial expression system assessed as residual binding level at 1 uM by Kinomescan method relative to control.
For experiment [24], the target named is Mitogen-activated protein kinase kinase kinase 10 (Homo sapiens) (UniProt Q02779). Kind of experiment: Binding affinity to wild-type human partial length MLK2 (V52 to W380 residues) expressed in bacterial expression system assessed as residual binding level at 1 uM by Kinomescan method relative to control.

Serine/threonine-protein kinase 24 (Homo sapiens), sequence (Q9Y6E0 whole entry, looked up, the tested form may be a part): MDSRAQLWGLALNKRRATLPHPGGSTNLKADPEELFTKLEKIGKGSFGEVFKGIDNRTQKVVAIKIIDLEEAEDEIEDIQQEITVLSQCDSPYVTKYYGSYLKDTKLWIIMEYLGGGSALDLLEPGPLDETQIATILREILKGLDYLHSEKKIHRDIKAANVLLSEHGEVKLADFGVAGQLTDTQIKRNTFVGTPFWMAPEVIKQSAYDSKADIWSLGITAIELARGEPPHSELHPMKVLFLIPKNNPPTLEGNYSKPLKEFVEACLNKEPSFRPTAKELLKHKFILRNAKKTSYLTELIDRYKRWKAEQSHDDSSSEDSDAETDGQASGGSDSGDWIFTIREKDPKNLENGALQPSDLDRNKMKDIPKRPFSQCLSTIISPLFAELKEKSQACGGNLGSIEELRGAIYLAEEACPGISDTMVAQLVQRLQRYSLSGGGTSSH
SRSF protein kinase 3 (Homo sapiens), sequence (Q9UPE1 whole entry, the tested form may be a part): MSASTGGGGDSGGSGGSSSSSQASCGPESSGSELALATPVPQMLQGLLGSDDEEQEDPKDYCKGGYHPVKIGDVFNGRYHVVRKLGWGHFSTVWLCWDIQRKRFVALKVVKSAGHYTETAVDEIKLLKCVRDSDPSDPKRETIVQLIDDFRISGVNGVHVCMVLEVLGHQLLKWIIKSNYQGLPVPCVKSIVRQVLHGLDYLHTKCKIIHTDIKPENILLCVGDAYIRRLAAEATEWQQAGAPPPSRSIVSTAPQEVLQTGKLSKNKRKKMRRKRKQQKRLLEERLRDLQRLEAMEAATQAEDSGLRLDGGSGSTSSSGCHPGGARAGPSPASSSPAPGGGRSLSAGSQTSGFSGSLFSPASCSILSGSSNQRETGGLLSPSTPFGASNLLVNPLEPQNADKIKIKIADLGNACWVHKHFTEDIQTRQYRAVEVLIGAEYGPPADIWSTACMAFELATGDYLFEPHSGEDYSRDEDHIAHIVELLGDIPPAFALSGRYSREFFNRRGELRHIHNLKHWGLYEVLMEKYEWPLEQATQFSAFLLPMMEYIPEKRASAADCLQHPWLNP
Mast/stem cell growth factor receptor Kit (Homo sapiens), P10721 [D816H], sequence (P10721 whole entry D816H, the tested form may be a part): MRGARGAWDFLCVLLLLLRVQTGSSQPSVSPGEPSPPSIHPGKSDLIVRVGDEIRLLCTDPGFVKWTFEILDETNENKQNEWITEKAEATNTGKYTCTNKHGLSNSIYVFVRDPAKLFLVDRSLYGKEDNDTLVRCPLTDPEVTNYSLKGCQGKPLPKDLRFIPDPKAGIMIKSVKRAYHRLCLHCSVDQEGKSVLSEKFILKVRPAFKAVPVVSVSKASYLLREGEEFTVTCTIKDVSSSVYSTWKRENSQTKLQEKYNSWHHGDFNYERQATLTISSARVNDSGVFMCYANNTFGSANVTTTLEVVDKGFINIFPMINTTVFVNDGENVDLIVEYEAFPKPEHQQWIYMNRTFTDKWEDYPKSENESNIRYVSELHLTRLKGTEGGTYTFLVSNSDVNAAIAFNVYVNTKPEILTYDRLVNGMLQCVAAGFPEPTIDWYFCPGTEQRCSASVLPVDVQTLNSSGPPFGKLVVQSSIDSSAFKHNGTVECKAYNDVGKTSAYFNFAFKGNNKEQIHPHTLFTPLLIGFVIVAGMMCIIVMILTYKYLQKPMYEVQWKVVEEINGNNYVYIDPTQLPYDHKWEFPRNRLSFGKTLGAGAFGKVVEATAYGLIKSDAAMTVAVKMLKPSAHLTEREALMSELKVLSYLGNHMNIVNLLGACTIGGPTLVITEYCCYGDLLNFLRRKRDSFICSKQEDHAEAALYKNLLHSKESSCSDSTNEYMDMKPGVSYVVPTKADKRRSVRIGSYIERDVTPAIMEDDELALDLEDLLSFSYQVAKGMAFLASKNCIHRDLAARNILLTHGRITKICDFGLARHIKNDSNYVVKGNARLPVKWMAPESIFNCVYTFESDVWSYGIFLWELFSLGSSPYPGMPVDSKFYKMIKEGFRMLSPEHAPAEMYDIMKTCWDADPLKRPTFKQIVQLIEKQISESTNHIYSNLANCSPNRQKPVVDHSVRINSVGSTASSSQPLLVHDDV
Myosin-IIIa (Homo sapiens), sequence (Q8NEV4 whole entry, the tested form may be a part): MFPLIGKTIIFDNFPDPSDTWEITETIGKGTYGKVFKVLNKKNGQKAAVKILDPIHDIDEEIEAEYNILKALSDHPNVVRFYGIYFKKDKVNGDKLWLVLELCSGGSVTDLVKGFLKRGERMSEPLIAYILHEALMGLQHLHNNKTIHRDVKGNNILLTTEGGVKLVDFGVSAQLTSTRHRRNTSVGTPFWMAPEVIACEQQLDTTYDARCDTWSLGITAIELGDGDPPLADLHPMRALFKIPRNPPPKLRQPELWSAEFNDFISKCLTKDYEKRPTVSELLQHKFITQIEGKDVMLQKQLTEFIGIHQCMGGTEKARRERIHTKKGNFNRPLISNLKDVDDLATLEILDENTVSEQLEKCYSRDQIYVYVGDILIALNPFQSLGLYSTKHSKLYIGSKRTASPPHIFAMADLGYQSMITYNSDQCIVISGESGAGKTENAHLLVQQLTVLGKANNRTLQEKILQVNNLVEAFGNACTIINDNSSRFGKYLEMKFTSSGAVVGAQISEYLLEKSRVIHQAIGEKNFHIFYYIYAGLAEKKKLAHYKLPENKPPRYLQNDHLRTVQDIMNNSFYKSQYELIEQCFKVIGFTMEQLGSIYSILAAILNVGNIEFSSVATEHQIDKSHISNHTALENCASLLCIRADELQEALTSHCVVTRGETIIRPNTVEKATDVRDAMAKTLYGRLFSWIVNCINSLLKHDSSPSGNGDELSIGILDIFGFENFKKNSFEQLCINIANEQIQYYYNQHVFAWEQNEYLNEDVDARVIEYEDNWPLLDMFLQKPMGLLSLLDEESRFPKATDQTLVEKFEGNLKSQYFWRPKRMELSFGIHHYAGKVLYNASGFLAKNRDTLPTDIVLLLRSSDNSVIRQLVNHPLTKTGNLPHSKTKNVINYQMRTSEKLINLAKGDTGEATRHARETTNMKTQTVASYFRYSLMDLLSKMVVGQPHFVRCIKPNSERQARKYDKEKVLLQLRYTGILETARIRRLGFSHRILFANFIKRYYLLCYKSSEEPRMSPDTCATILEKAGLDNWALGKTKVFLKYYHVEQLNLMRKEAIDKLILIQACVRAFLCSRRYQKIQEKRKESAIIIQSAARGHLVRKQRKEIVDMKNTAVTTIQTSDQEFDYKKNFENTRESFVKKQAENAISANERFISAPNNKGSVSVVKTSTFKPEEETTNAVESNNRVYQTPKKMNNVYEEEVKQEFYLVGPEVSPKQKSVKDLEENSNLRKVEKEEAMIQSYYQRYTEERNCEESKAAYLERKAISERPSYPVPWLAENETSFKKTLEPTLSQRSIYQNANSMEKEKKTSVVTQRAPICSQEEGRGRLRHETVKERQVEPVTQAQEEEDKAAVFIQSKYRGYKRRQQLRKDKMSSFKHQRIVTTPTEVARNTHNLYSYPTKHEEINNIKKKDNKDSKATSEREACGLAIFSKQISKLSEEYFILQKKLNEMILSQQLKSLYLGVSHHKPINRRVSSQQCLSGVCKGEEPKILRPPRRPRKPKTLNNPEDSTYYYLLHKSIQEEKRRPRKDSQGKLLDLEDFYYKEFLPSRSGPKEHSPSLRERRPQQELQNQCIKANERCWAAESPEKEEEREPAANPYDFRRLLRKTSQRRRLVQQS
Mitogen-activated protein kinase 14 (Homo sapiens), sequence (Q16539 whole entry, the tested form may be a part): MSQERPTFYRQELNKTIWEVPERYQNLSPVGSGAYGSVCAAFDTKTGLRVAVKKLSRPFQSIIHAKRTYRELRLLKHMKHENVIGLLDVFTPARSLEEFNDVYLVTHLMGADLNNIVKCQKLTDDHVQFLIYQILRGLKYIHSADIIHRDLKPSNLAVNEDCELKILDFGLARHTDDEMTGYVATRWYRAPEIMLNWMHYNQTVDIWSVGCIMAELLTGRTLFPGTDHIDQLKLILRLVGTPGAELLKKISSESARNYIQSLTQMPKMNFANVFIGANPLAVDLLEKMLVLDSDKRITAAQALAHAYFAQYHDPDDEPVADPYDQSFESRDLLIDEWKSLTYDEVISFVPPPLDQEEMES
Serine/threonine-protein kinase N1 (Homo sapiens), sequence (Q16512 2-942 limits assumed): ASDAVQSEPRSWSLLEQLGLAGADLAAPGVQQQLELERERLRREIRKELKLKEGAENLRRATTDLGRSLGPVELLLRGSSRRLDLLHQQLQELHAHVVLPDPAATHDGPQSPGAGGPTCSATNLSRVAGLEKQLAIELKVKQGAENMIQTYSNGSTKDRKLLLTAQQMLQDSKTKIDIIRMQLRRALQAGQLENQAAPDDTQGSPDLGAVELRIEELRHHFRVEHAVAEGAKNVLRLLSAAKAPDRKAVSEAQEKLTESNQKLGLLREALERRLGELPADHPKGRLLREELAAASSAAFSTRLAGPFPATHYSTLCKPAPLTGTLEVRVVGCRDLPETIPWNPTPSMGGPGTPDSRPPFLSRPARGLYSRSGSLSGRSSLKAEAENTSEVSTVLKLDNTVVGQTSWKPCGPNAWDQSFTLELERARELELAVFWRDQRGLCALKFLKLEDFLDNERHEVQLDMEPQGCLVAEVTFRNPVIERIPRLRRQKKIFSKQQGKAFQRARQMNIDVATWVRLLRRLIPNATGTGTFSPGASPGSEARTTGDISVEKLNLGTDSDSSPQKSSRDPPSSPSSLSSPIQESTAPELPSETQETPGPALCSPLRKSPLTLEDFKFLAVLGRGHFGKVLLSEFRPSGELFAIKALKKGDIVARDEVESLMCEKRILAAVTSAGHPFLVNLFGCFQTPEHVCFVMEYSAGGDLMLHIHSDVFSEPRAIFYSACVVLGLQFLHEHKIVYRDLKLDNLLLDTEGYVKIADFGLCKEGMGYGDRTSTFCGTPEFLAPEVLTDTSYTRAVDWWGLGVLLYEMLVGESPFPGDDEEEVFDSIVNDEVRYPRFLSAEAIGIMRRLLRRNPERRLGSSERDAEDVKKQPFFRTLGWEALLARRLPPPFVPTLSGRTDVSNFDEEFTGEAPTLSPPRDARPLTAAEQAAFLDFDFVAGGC

In the case of `C=CC(=O)Nc1cc(Nc2ncc(Cl)c(Nc3ccccc3S(=O)(=O)C(C)C)n2)c(OC)cc1N(C)CCN(C)C`, the Activity is 17% in experiment [1]; 77% in experiment [2]; 78% in experiment [3]; 100% in [4]; 41% in experiment [5]; 91% in experiment [6]. Also, the Activity was determined as 31% in [7]; 66% in experiment [8]; 41% in experiment [9]; 93% in [10]; 0.05% in [11]; 100% in [12]. Besides, the Activity in [13] came out at 100%; in [14] it was 55%; in [15] it was 41%; in [16] it was 9.4%; in [17], 0.95%; in experiment [18] it was 0%. Further, the Activity in experiment [19] is 67%; in [20], 39%; in experiment [21], 1.6%; in [22], 100%; in [23], 92%; in experiment [24], 80%.
